Data on 4 molecules can be found in ChEMBL document CHEMBL1134337, “Behavioral approach to nondyskinetic dopamine antagonists: identification of seroquel” (J Med Chem, 2001).

The nature of test [1]: Number of animals showing dyskinesias was determined in haloperidol sensitized 11 cebus monkeys after (po) administration of 40 mg/kg. The class given is functional. The method in brief: (§1)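 Adult male and female Cebus monkeys sensitized with haloperidol 1 mg/kg po weekly until dyskinetic reactions appeared. Drug given orally (2 mL/kg) in 0.5% w/w hydroxypropylmethylcellulose with 0.1% w/w Tween 80, at least 2 weeks between treatments. Two observers watched continuously for 6–7 h, logging reaction type and severity every 30 min. Score is the number of monkeys with dyskinesias over the number tested.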

The nature of test [2]: Number of animals showing dyskinesias was determined in haloperidol sensitized 13 cebus monkeys after (po) administration of 10 mg/kg. The class given is functional. The procedure, abridged: as §1
Test [3] is described as follows: Number of animals showing dyskinesias was determined in haloperidol sensitized 13 cebus monkeys after (po) administration of 20 mg/kg. Type of test: functional. The procedure, abridged:
as §1

The test system of test [4] is Mus musculus. Put plainly: Antagonism of apomorphine induced climbing was determined in female swiss -Webster mice after (ip) administration of 10 mg/kg. The class given is functional. The method in brief: (§2)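 Female Swiss-Webster mice (about 20 g) were fasted about 24 h, then given test compound or vehicle ip or po (N = 20 per group). Vehicle was 0.5% w/w hydroxypropylmethylcellulose with 0.1% w/w Tween 80 in water. After 30 min, mice received apomorphine HCl 1.25 mg/kg sc. At 13 min, each mouse was watched for 1 min; score was mean of highest and lowest rung of 27. Groups were compared with vehicle by Student's t-test.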

For test [5], the system named is Mus musculus. Put plainly: Antagonism of apomorphine induced climbing was determined in female swiss -Webster mice after (ip) administration of 20 mg/kg. The class given is functional. The procedure, abridged: as §2
Test [6] concerns Mus musculus. The experiment in a line: Antagonism of apomorphine induced climbing was determined in female swiss -Webster mice after (ip) administration of 40 mg/kg. Type of test: functional. The method in brief: as §2
Test [7] concerns Mus musculus. Put plainly: Antagonism of apomorphine induced climbing was determined in female swiss -Webster mice after (ip) administration of 80 mg/kg. Type of test: functional. The procedure, abridged:
as §2

For test [8], the system named is Mus musculus. Put plainly: Antagonism of apomorphine induced swimming was determined in female swiss -Wbster mice after (po) administration of 20 mg/kg. The class given is functional.
Test [9] concerns Mus musculus. Put plainly: Antagonism of apomorphine induced swimming was determined in female swiss -Wbster mice after (po) administration of 40 mg/kg. Type of test: functional.
The test system of test [10] is Mus musculus. Put plainly: Antagonism of apomorphine induced swimming was determined in female swiss -Wbster mice after (po) administration of 80 mg/kg. The class given is functional.
Test [11] deals with Mus musculus. Put plainly: Antagonism of apomorphine induced swimming was determined in female swiss -Webster mice after (po) administration of 10 mg/kg. The class given is functional. The method in brief:
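Female Swiss-Webster mice (~20 g), food-deprived ~24 h, N = 20 per group; oral dosing in 0.5% w/w hydroxypropylmethylcellulose with 0.1% w/w Tween 80 in water. Apomorphine given; mice placed in a circular tank (5.5 cm water, room temperature) with marks 180° apart. Each 180° swim counted, observed via overhead mirrors; group score derived from swim counts.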

Test [12] in a line: Number of animals showing dyskinesias was determined in haloperidol sensitized 3 cebus monkeys after (po) administration of 80 mg/kg. Type of test: functional. The following applies: dose 10 mg/kg; in the assay text read “10 mg/kg” for “80 mg/kg”. The method in brief:
(§3)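 Adult female and male Cebus monkeys sensitized with oral haloperidol 1 mg/kg once per week until dyskinetic reactions occurred. Test drug given orally (2 mL/kg) in 0.5% w/w hydroxypropylmethylcellulose with 0.1% w/w Tween 80 in distilled water, at least 2 weeks between treatments. Two observers watched continuously for 6-7 h, recording reaction type and severity every 30 min. Score is monkeys with dyskinesias/monkeys tested.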

In the next test the target is D(2) dopamine receptor (Rattus norvegicus, UniProt P61169). Put plainly: Inhibition of spiropiperidone binding at dopamine receptor D2 of rat.
Sequence of D(2) dopamine receptor (P61169 whole entry): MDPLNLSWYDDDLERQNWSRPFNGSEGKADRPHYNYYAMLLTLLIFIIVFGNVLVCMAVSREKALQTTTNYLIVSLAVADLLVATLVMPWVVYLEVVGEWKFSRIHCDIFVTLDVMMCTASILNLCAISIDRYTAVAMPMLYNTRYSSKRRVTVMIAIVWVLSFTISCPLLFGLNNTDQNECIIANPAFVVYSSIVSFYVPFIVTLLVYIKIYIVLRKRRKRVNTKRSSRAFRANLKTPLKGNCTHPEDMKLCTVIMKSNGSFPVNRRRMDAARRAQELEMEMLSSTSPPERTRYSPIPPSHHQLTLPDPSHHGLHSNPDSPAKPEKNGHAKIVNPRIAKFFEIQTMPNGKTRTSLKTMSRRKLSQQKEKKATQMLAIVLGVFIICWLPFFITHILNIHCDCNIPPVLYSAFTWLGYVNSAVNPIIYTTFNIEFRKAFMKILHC
The subject of test [13] is Mus musculus. Put plainly: Antagonism of apomorphine induced climbing was determined in female swiss -Webster mice after (ip) administration of 2.5 mg/kg. Type of test: functional. The method in brief:
as §2

In test [14] the test system is Mus musculus. Put plainly: Antagonism of apomorphine induced climbing was determined in female swiss -Webster mice after (ip) administration of 5 mg/kg. The class given is functional. The method in brief: as §2
Test [15] concerns Mus musculus. Put plainly: Antagonism of apomorphine induced swimming was determined in female swiss -Wbster mice after (po) administration of 10 mg/kg. The class given is functional.
The test system of test [16] is Mus musculus. Put plainly: Antagonism of apomorphine induced swimming was determined in female swiss -Wbster mice after (po) administration of 2.5 mg/kg. The class given is functional.
Test [17] concerns Mus musculus. The experiment in a line: Antagonism of apomorphine induced swimming was determined in female swiss -Wbster mice after (po) administration of 5 mg/kg. The class given is functional.
Test [18] relates to Mus musculus. Put plainly: Antagonism of apomorphine induced climbing was determined in female swiss -Wbster mice after (ip) administration of 10 mg/kg. Type of test: functional. The procedure, abridged: as §2
In test [19] the test system is Mus musculus. Put plainly: Antagonism of apomorphine induced climbing was determined in female swiss -Wbster mice after (ip) administration of 20 mg/kg. The class given is functional. The method in brief:
as §2

In test [20] the test system is Mus musculus. Put plainly: Antagonism of apomorphine induced climbing was determined in female swiss -Wbster mice after (ip) administration of 40 mg/kg. The class given is functional. The procedure, abridged:
as §2

Test [21] concerns Mus musculus. The experiment in a line: Antagonism of apomorphine induced climbing was determined in female swiss -Wbster mice after (ip) administration of 80 mg/kg. The class given is functional. The procedure, abridged:
as §2

For test [22], the system named is Mus musculus. Put plainly: Antagonism of apomorphine induced swimming was determined in female swiss -Webster mice after (po) administration of 20 mg/kg. Type of test: functional.
In test [23] the test system is Mus musculus. Put plainly: Antagonism of apomorphine induced swimming was determined in female swiss -Webster mice after (po) administration of 40 mg/kg. Type of test: functional.
Test [24] concerns Mus musculus. The experiment in a line: Antagonism of apomorphine induced swimming was determined in female swiss -Webster mice after (po) administration of 80 mg/kg. Type of test: functional.
Test [25] in a line: Number of animals showing dyskinesias was determined in haloperidol sensitized 12 cebus monkeys after (po) administration of 80 mg/kg. The class given is functional. The method in brief: as §3
Test [26] in a line: Number of animals showing dyskinesias was determined in haloperidol sensitized 2 cebus monkeys after (po) administration of 20 mg/kg. The class given is functional. The method in brief: as §3
Test [27] can be described thus: Number of animals showing dyskinesias was determined in haloperidol sensitized 4 cebus monkeys after (po) administration of 40 mg/kg. The class given is functional. The method in brief: as §3
Test [28] addresses D(2) dopamine receptor (Rattus norvegicus) (UniProt P61169). The experiment in a line: Binding affinity at dopamine receptor D2 from rat by spiropiperidone displacement. The procedure, abridged:
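D2 receptor binding was read as % displacement of spiropiperidone, with test compound at 1000 nM unless stated otherwise. IC50 values used at least five concentrations per compound in triplicate. Each value is the mean of two replicate experiments differing by 5% or less.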

Test [29] concerns Mus musculus. Put plainly: Antagonism of apomorphine induced climbing was determined in female swiss -Wbster mice after (po) administration of 20 mg/kg. Type of test: functional. The method in brief:
as §2

The test system of test [30] is Mus musculus. Put plainly: Antagonism of apomorphine induced climbing was determined in female swiss -Wbster mice after (po) administration of 40 mg/kg. The class given is functional. The procedure, abridged:
as §2

The subject of test [31] is Mus musculus. The experiment in a line: Antagonism of apomorphine induced climbing was determined in female swiss -Wbster mice after (po) administration of 80 mg/kg. The class given is functional. The method in brief:
as §2

Sequence of D(2) dopamine receptor (Rattus norvegicus) (P61169 whole entry): as above

In the case of `CN1CCN(C2=Nc3cc(Cl)ccc3Nc3ccccc32)CC1` [CLOZAPINE], the No of monkeys in [1], in [2] and in [3] was 0 each time. The Activity was 23 with Mus musculus [4]; 19 in the test with Mus musculus [5]; >5 in the test on Mus musculus [6]; >0 with Mus musculus [7]; 3 in the test on Mus musculus [8]; >13 in the test on Mus musculus [9]. The Activity in the test on Mus musculus [10] is recorded as >15; in the test on Mus musculus [11] it was 4.
For orientation: IC50 means the point on the concentration scale where inhibition reaches its midpoint. A high value points to weaker potency in that assay. In the case of `CN1CCN(C2=Nc3ccc(O)cc3Sc3ccccc32)CC1`, the No of monkeys in test [12] is 3. In addition, the IC50 at D(2) dopamine receptor came out at 49 nM. Further, the Activity is on record as 1 with Mus musculus [4]; 18 with Mus musculus [13]; 1 in the test on Mus musculus [5]; 13 in the test with Mus musculus [14]; 34 in the test with Mus musculus [15]; 3 in the test with Mus musculus [16]. For the same molecule, the Activity in the test on Mus musculus [8] stood at 32; in the test on Mus musculus [17] it was 10.
For the molecule `CN1CCN(C2=Nc3ccc(F)cc3Sc3ccccc32)CC1`, the half-maximal inhibitory concentration (IC50) at D(2) dopamine receptor came to 963 nM. The Activity in the test on Mus musculus [18] amounted to 18; with Mus musculus [19], 13; with Mus musculus [20] it was 5; in the test with Mus musculus [21], 1; in the test with Mus musculus [11] it was 1; with Mus musculus [22] it was 2. Besides, the Activity was 3 with Mus musculus [23] and 9 with Mus musculus [24].
As for `OCCOCCN1CCN(C2=Nc3cc(Cl)ccc3Sc3ccccc32)CC1`, the No of monkeys in test [25], in test [26] and in test [27] was 0 throughout. This molecule returned a % displacement of spiropiperidone in test [28] of 58%. Further, the Activity came to 20 with Mus musculus [18]; 12 in the test on Mus musculus [19]; 8 in the test on Mus musculus [20]; 0 in the test on Mus musculus [21]; 25 in the test on Mus musculus [29]; 24 in the test on Mus musculus [30]. Also, the Activity in the test on Mus musculus [31] is listed as 16; in the test with Mus musculus [8] it was 1; in the test with Mus musculus [9], 1; in the test on Mus musculus [10] it was 1.
